Measurements from ChEMBL document CHEMBL5303300, “EUbOPEN Chemogenomics Library - Multiplex” (2023).
Several values for one entry are separate records, joined by “and”; a condition that tells them apart may be missing. Identical values can stand only once.

System: HEK-293T
Assay: Multiplex assay against HEK293T
Format: toxicity, cell-based
Conditions: human, number of replicates 2
How it was run: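 Hoechst33342, BioTracker Green Microtubule Cytoskeleton Dye, MitoTracker Red and Annexin V Alexa Fluor 680 were added to live cells at seeding, and imaging on a CQ1 microscope at 37°C and 5% CO2 followed compound addition. Gating by CellPathfinder machine learning separated cells into Hoechst high-intensity objects or normal cells, then normal cells into healthy, pyknosed or fragmented nuclei, then pyknosed cells into mitotic or apoptotic. Per cents of healthy-nucleus cells are reported for the tubulin, mitochondrial-mass and membrane-permeability phenotypes.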

[1] = 12 h, 1 µM, compound concentration 1 uM
[2] = 12 h, 10 µM, compound concentration 10 uM
[3] = 24 h, 1 µM, compound concentration 1 uM
[4] = 24 h, 10 µM, compound concentration 10 uM
[5] = 48 h, 1 µM, compound concentration 1 uM
[6] = 48 h, 10 µM, compound concentration 10 uM

SMILES: CCn1ccc(Nc2ncc3c(n2)-c2c(nn(C)c2-c2ccc(-c4cnn(C)c4)cc2Cl)CC3)n1
- Population Apoptotic (%) [1]: 31% and 47%
- Population Fragmented Nuclei (%) [1]: 3%
- Population Healthy Nuclei (%) [1]: 87% and 84%
- Population Hoechst High Intensity Objects (%) [1]: 14% and 10%
- Population Membrane Permeable-Phenotype (%) [1]: 1% and 0%
- Population Mitochondria Different-Phenotype (%) [1]: 44% and 42%
- Population Mitotic Cells (%) [1]: 68% and 52%
- Population Normal (%) [1]: 85% and 89%
- Population Pyknosed Nuclei (%) [1]: 8% and 12%
- Population Tubulin-Different-Phenotype (%) [1]: 84% and 81%
- Total Cell Count [1]: 429 and 424
- Population Apoptotic (%) [2]: 76% and 63%
- Population Fragmented Nuclei (%) [2]: 4% and 9%
- Population Healthy Nuclei (%) [2]: 86% and 80%
- Population Hoechst High Intensity Objects (%) [2]: 11%
- Population Membrane Permeable-Phenotype (%) [2]: 3% and 0%
- Population Mitochondria Different-Phenotype (%) [2]: 58% and 68%
- Population Mitotic Cells (%) [2]: 24% and 36%
- Population Normal (%) [2]: 88%
- Population Pyknosed Nuclei (%) [2]: 8% and 10%
- Population Tubulin-Different-Phenotype (%) [2]: 92% and 94%
- Total Cell Count [2]: 332 and 321
- Population Apoptotic (%) [3]: 26% and 62%
- Population Fragmented Nuclei (%) [3]: 5%
- Population Healthy Nuclei (%) [3]: 87% and 85%
- Population Hoechst High Intensity Objects (%) [3]: 13% and 15%
- Population Membrane Permeable-Phenotype (%) [3]: 1%
- Population Mitochondria Different-Phenotype (%) [3]: 40% and 28%
- Population Mitotic Cells (%) [3]: 73% and 37%
- Population Normal (%) [3]: 86% and 84%
- Population Pyknosed Nuclei (%) [3]: 7% and 9%
- Population Tubulin-Different-Phenotype (%) [3]: 80% and 69%
- Total Cell Count [3]: 473 and 512
- Population Apoptotic (%) [4]: 72% and 81%
- Population Fragmented Nuclei (%) [4]: 4% and 11%
- Population Healthy Nuclei (%) [4]: 89% and 80%
- Population Hoechst High Intensity Objects (%) [4]: 15% and 18%
- Population Membrane Permeable-Phenotype (%) [4]: 0% and 1%
- Population Mitochondria Different-Phenotype (%) [4]: 34% and 45%
- Population Mitotic Cells (%) [4]: 27% and 18%
- Population Normal (%) [4]: 84% and 81%
- Population Pyknosed Nuclei (%) [4]: 5% and 8%
- Population Tubulin-Different-Phenotype (%) [4]: 80%
- Total Cell Count [4]: 438 and 393
- Population Apoptotic (%) [5]: 52% and 61%
- Population Fragmented Nuclei (%) [5]: 13% and 10%
- Population Healthy Nuclei (%) [5]: 83% and 85%
- Population Hoechst High Intensity Objects (%) [5]: 20%
- Population Membrane Permeable-Phenotype (%) [5]: 4% and 2%
- Population Mitochondria Different-Phenotype (%) [5]: 7% and 12%
- Population Mitotic Cells (%) [5]: 47% and 38%
- Population Normal (%) [5]: 79%
- Population Pyknosed Nuclei (%) [5]: 2% and 3%
- Population Tubulin-Different-Phenotype (%) [5]: 60% and 59%
- Total Cell Count [5]: 930 and 827
- Population Apoptotic (%) [6]: 41% and 52%
- Population Fragmented Nuclei (%) [6]: 11% and 14%
- Population Healthy Nuclei (%) [6]: 85% and 82%
- Population Hoechst High Intensity Objects (%) [6]: 14% and 18%
- Population Membrane Permeable-Phenotype (%) [6]: 2% and 0%
- Population Mitochondria Different-Phenotype (%) [6]: 11% and 15%
- Population Mitotic Cells (%) [6]: 58% and 47%
- Population Normal (%) [6]: 85% and 81%
- Population Pyknosed Nuclei (%) [6]: 2% and 3%
- Population Tubulin-Different-Phenotype (%) [6]: 65% and 63%
- Total Cell Count [6]: 674 and 549

SMILES: CN1CCN(c2ccc(-n3cc(-c4ccncc4OCC4CCNCC4)cn3)cc2)CC1
- Population Apoptotic (%) [1]: 50% and 48%
- Population Fragmented Nuclei (%) [1]: 4% and 3%
- Population Healthy Nuclei (%) [1]: 86% and 85%
- Population Hoechst High Intensity Objects (%) [1]: 7% and 5%
- Population Membrane Permeable-Phenotype (%) [1]: 4% and 2%
- Population Mitochondria Different-Phenotype (%) [1]: 9% and 10%
- Population Mitotic Cells (%) [1]: 50% and 51%
- Population Normal (%) [1]: 92% and 94%
- Population Pyknosed Nuclei (%) [1]: 9% and 11%
- Population Tubulin-Different-Phenotype (%) [1]: 38%
- Total Cell Count [1]: 587 and 556
- Population Apoptotic (%) [2]: 88% and 66%
- Population Fragmented Nuclei (%) [2]: 1%
- Population Healthy Nuclei (%) [2]: 94% and 95%
- Population Hoechst High Intensity Objects (%) [2]: 3% and 5%
- Population Membrane Permeable-Phenotype (%) [2]: 4% and 6%
- Population Mitochondria Different-Phenotype (%) [2]: 28% and 17%
- Population Mitotic Cells (%) [2]: 11% and 33%
- Population Normal (%) [2]: 96% and 94%
- Population Pyknosed Nuclei (%) [2]: 3% and 2%
- Population Tubulin-Different-Phenotype (%) [2]: 71% and 76%
- Total Cell Count [2]: 452 and 604
- Population Apoptotic (%) [3]: 29% and 50%
- Population Fragmented Nuclei (%) [3]: 6% and 7%
- Population Healthy Nuclei (%) [3]: 84% and 83%
- Population Hoechst High Intensity Objects (%) [3]: 8% and 7%
- Population Membrane Permeable-Phenotype (%) [3]: 3% and 1%
- Population Mitochondria Different-Phenotype (%) [3]: 2% and 6%
- Population Mitotic Cells (%) [3]: 70% and 50%
- Population Normal (%) [3]: 91% and 92%
- Population Pyknosed Nuclei (%) [3]: 8% and 9%
- Population Tubulin-Different-Phenotype (%) [3]: 18% and 21%
- Total Cell Count [3]: 857 and 751
- Population Apoptotic (%) [4]: 66% and 54%
- Population Fragmented Nuclei (%) [4]: 4% and 3%
- Population Healthy Nuclei (%) [4]: 93% and 94%
- Population Hoechst High Intensity Objects (%) [4]: 7% and 6%
- Population Membrane Permeable-Phenotype (%) [4]: 6% and 8%
- Population Mitochondria Different-Phenotype (%) [4]: 20% and 11%
- Population Mitotic Cells (%) [4]: 33% and 45%
- Population Normal (%) [4]: 92% and 93%
- Population Pyknosed Nuclei (%) [4]: 1%
- Population Tubulin-Different-Phenotype (%) [4]: 75% and 80%
- Total Cell Count [4]: 463 and 591
- Population Apoptotic (%) [5]: 11% and 20%
- Population Fragmented Nuclei (%) [5]: 16% and 11%
- Population Healthy Nuclei (%) [5]: 79% and 85%
- Population Hoechst High Intensity Objects (%) [5]: 10% and 9%
- Population Membrane Permeable-Phenotype (%) [5]: 3%
- Population Mitochondria Different-Phenotype (%) [5]: 0% and 2%
- Population Mitotic Cells (%) [5]: 88% and 80%
- Population Normal (%) [5]: 89% and 90%
- Population Pyknosed Nuclei (%) [5]: 4% and 3%
- Population Tubulin-Different-Phenotype (%) [5]: 7% and 11%
- Total Cell Count [5]: 1935 and 1522
- Population Apoptotic (%) [6]: 81% and 57%
- Population Fragmented Nuclei (%) [6]: 11% and 10%
- Population Healthy Nuclei (%) [6]: 86% and 85%
- Population Hoechst High Intensity Objects (%) [6]: 9%
- Population Membrane Permeable-Phenotype (%) [6]: 4%
- Population Mitochondria Different-Phenotype (%) [6]: 6% and 10%
- Population Mitotic Cells (%) [6]: 18% and 42%
- Population Normal (%) [6]: 90%
- Population Pyknosed Nuclei (%) [6]: 1% and 3%
- Population Tubulin-Different-Phenotype (%) [6]: 56% and 45%
- Total Cell Count [6]: 617 and 528
